What was measured:
Type in all cases: functional
[1] = Antiproliferative activity against multidrug-resistant P-gp expressing human KBVIN cells by sulforhodamine B assay
Summary of the method: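 Vincristine-resistant KB subline kept in 100 nM vincristine, then grown 7–10 days without it before testing. RPMI 1640 with 10% FBS, 37 °C, 5% CO2. 3–5 × 10³ cells/well exposed 72 h to a concentration series, paclitaxel as assay control. SRB staining after TCA fixation, A515 read. GI50 is the 50% absorbance reduction versus untreated cells; three or more experiments.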

KB = assay: Antiproliferative activity against human KB cells by sulforhodamine B assay
Summary of the method: (§1)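 Cells in RPMI 1640 (25 mM HEPES, 2 mM L-glutamine, 10% heat-inactivated FBS, antibiotics) at 37 °C, 5% CO2. Seeded at 3–5 × 10³/well with graded concentrations, paclitaxel as assay control, for 72 h. TCA-fixed, stained with 0.04% SRB, dye dissolved in 10 mM Tris, A515 read. GI50 is the concentration halving absorbance versus untreated cells; three or more experiments.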

DU-145 = assay: Antiproliferative activity against human DU145 cells by sulforhodamine B assay; summary of the method: as §1
[2] = Selectivity ratio of GI50 for human KB cells to GI50 for multidrug-resistant P-gp expressing human KBVIN cells
Summary of the method: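 Ratio of GI50 in parental KB to GI50 in P-gp-overexpressing KB-VIN. […] KB-VIN cells were grown 7–10 days without vincristine before the assay.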

A549 = assay: Antiproliferative activity against human A549 cells by sulforhodamine B assay; summary of the method: as §1

SMILES | GI50 [1] [µM] | GI50 (KB) [µM] | GI50 (DU-145) [µM] | RatioGI50 [2] | GI50 (A549) [µM]
C=C1[C@H]2C[C@@H]3C4N5C[C@]6(C)CCC[C@@]47[C@@H]6[C@@]5(OC(=O)c4ccc(OC)c(OC)c4)C[C@]3([C@@H]1OC(=O)c1ccc(OC)c(OC)c1)[C@H]7[C@H]2O | 10 | 10 | 10 | 10 | 10
C=C1[C@H]2C[C@@H]3C4N5C[C@]6(C)CCC[C@@]47[C@@H]6[C@@]5(OC(=O)c4ccc([N+](=O)[O-])cc4)C[C@]3([C@@H]1OC(=O)c1ccc([N+](=O)[O-])cc1)[C@H]7[C@H]2O | > 20 | > 20 | > 20 | >20 | > 20
C=C1[C@H]2C[C@H]3C4N5C[C@]6(C)CCC[C@]47[C@H]([C@H]2O)C3(C[C@]5(OC(=O)c2ccccc2)[C@H]67)[C@@H]1O | > 20 | > 20 | > 20 | >20 | > 20
C=C1[C@H]2C[C@@H]3C4N5C[C@]6(C)CCC[C@@]47[C@@H]6[C@@]5(OC(=O)c4cccc(C(F)(F)F)c4)C[C@]3([C@@H]1O)[C@H]7[C@H]2OC(=O)c1cccc(C(F)(F)F)c1 | > 20 | > 20 | > 20 | >20 | > 20
CCN1C[C@]2(COC)CC[C@H](O)[C@]34C1[C@@H]([C@H](OC)[C@H]23)[C@@]1(O)C[C@H](OC)[C@H]2C[C@@H]4[C@@H]1[C@H]2OC(=O)c1ccccc1 | > 20 | > 20 | > 20 | >20 | > 20
C=C1[C@H]2C[C@@H]3C4N5C[C@]6(C)CCC[C@@]47[C@@H]6[C@@H]5C[C@]3([C@@H]1O)[C@H]7[C@H]2OC(=O)c1ccc(OC(F)(F)F)cc1 | 10 | 10 | 10 | 10 | 10
CCN1C[C@]2(COC)CC[C@H](OC)[C@]34C1[C@@](O)([C@@H](OC)[C@H]23)[C@@]1(O)C[C@H](OC)[C@H]2C[C@@H]4[C@@H]1[C@H]2OC(C)=O | > 20 | > 20 | > 20 | >20 | > 20
COC[C@]12CN(C)C3[C@@H]4[C@H](OC)[C@H]1[C@@]3([C@@H](OC)C[C@H]2O)[C@@H]1C[C@@]2(O)[C@H](OC(=O)c3ccccc3)[C@@H]1[C@]4(OC(C)=O)[C@@H](O)[C@@H]2OC | > 20 | > 20 | > 20 | >20 | > 20
CCN1C(=O)[C@]2(COC(=O)c3ccccc3N)CC[C@H](OC)[C@]34C1[C@@](O)([C@@H](OC)[C@H]23)[C@@]1(O)C[C@H](OC)[C@H]2C[C@@H]4[C@@H]1[C@H]2OC | > 20 | > 20 | > 20 | >20 | > 20
CCN1C[C@]2(COC)CC[C@H](OC)[C@]34C1C([C@H](OC)[C@H]23)[C@]1(OC(C)=O)[C@H]2[C@@H](OC(=O)c3ccc(OC)cc3)[C@](O)(C[C@H]24)[C@@H](OC)[C@@H]1O [DEOXYJESACONITINE] | > 20 | > 20 | > 20 | >20 | > 20
C=C1[C@H]2C[C@H]3C4N5C[C@]6(C)CCC[C@]47[C@H]([C@H]2O)C3(CC5[C@H]67)[C@@H]1O [KOBUSINE] | > 20 | > 20 | > 20 | >20 | > 20
C=C1[C@H]2C[C@@H]3C4N5C[C@]6(C)CCC[C@@]47[C@@H]6[C@@]5(O)C[C@]3([C@@H]1OC(=O)c1ccc([N+](=O)[O-])cc1)[C@H]7[C@H]2O | > 20 | > 20 | > 20 | >20 | > 20
C=C1[C@H]2C[C@@H]3C4N5C[C@]6(C)CCC[C@@]47[C@@H]6[C@@]5(O)C[C@]3([C@@H]1OC(=O)c1ccc(OC)c(OC)c1)[C@H]7[C@H]2O | > 20 | > 20 | > 20 | >20 | > 20
C=C1[C@H]2C[C@@H]3C4N5C[C@]6(C)CCC[C@@]47[C@@H]6[C@@]5(O)C[C@]3([C@@H]1OC(=O)c1cccc([N+](=O)[O-])c1)[C@H]7[C@H]2OC(=O)c1cccc([N+](=O)[O-])c1 | 5.6 | 5.6 | 5.2 | 0.99 | 5
CCN1C[C@]2(COC(=O)c3ccccc3N)CC[C@H](OC)[C@]34C1[C@@](O)([C@@H](OC)[C@H]23)[C@@]1(O)C[C@H](OC)[C@H]2C[C@@H]4[C@@H]1[C@H]2OC(C)=O | > 20 | > 20 | > 20 | >20 | > 20
C=C1[C@H]2C[C@@H]3C4N5C[C@]6(C)CCC[C@@]47[C@@H]6[C@@]5(OC(=O)c4ccc([N+](=O)[O-])cc4)C[C@]3([C@@H]1OC(=O)c1ccc([N+](=O)[O-])cc1)[C@H]7[C@H]2OC(=O)c1ccc([N+](=O)[O-])cc1 | > 20 | > 20 | > 20 | >20 | > 20
C=C1[C@H]2C[C@@H]3C4N5C[C@]6(C)CCC[C@@]47[C@@H]6[C@@H]5C[C@]3([C@@H]1O)[C@H]7[C@H]2OC(=O)c1ccccc1 | > 20 | > 20 | > 20 | >20 | > 20
CCN1C[C@]2(COC)[C@H](O)C[C@H](O)[C@]34C1[C@@](O)([C@@H](O)[C@H]23)[C@@]1(O)C[C@H](OC)[C@H]2C[C@@H]4[C@@H]1[C@H]2O | > 20 | > 20 | > 20 | >20 | > 20
CCN1C[C@]2(COC)[C@H](O)C[C@H](OC)[C@]34C1[C@H]([C@H](OC)[C@H]23)[C@]1(OC(C)=O)[C@H]2[C@@H](OC(=O)c3ccc(OC)cc3)[C@](O)(C[C@H]24)[C@@H](OC)[C@@H]1O | > 20 | > 20 | > 20 | >20 | > 20
COC[C@]12CC[C@H](O)[C@]34C(NC1)[C@@](O)([C@@H](OC)[C@H]23)[C@@]1(O)C[C@H](OC)[C@H]2C[C@@H]4[C@@H]1[C@H]2OC | > 20 | > 20 | > 20 | >20 | > 20
CCN1C2OC3CCC2(COC)[C@H]2[C@H](OC)[C@]4(O)C1[C@@]32[C@@H]1C[C@H]2[C@H](O)[C@@H]1[C@]4(O)C[C@@H]2OC | > 20 | > 20 | > 20 | >20 | > 20
C=C1[C@H]2C[C@@]3([C@@H]1OC(C)=O)[C@@H](C[C@@H]2O)[C@@]12C4[C@@H]3C[C@@H]1[C@@](C)(CC[C@@H]2O)C[N+]4([O-])CC (some centres not stated) | > 20 | > 20 | > 20 | >20 | > 20
CCN1C[C@]2(COC)[C@H](O)C[C@H](OC(C)=O)[C@]34C1[C@@](O)([C@@H](OC)[C@H]23)[C@@]1(O)C[C@H](OC)[C@H]2C[C@@H]4[C@@H]1[C@H]2OC(C)=O | > 20 | > 20 | > 20 | >20 | > 20
CCN1C[C@]2(COC)CC[C@H](O)[C@]34C1[C@@](O)([C@@H](OC)[C@H]23)[C@@]1(O)C[C@H](OC)[C@H]2C[C@@H]4[C@@H]1[C@H]2OC [DELSOLINE] | > 20 | > 20 | > 20 | >20 | > 20
C=C1[C@H]2C[C@@]3(C4C[C@@H]5C6(C)CCC7O[C@H]6N(CC)C4C75[C@@H]3C[C@@H]2OC(C)=O)[C@@H]1OC(C)=O | > 20 | > 20 | > 20 | >20 | > 20
C=C1[C@H]2C[C@@H]3C4N5C[C@]6(C)CCC[C@@]47[C@@H]6[C@@]5(O)C[C@]3([C@@H]1O)[C@H]7[C@H]2OC(=O)c1ccc([N+](=O)[O-])cc1 | 6.4 | 6.4 | 7.2 | 1 | 5.8
C=C1[C@H]2C[C@@H]3C4N5C[C@]6(C)CCC[C@@]47[C@@H]6[C@@]5(O)C[C@]3([C@@H]1OC(C)=O)[C@H]7[C@H]2O | > 20 | > 20 | > 20 |  | > 20
C=C1[C@H]2C[C@@H]3C4N(C(C)=O)C[C@]5(C)CCC[C@@]46[C@@H]5C(=O)C[C@]3([C@@H]1OC(C)=O)[C@H]6[C@H]2OC(C)=O (some centres not stated) | > 20 | > 20 | > 20 |  | > 20
C=C1[C@H]2C[C@@H]3C4N5C[C@]6(C)CCC[C@@]47[C@@H]6[C@@]5(O)C[C@]3([C@@H]1OC(C)=O)[C@H]7[C@H]2OC(C)=O | > 20 | > 20 | > 20 |  | > 20

Reference: ChEMBL document CHEMBL3400028, “Evaluation of Aconitum diterpenoid alkaloids as antiproliferative agents” (2015)
